Autophagy mod: modulators of autophagy; calls only at 10 µM (by protocol); hit rate 0.98% among 190,000; MEF GFP-LC3 puncta imaging; test concentration mostly 10 µM;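 active = percentage of spot-positive cells more than 3 SD above its plate mean, without a fluorescence outlier flag or 80% toxicity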;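 note: spot-positive cell cutoff set from DMSO-treated cells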
CHOP inhibitor: blocks CHOP induction under ER stress | CHO-K1 CHOP-promoter luciferase, tunicamycin-induced, 15-18 h | inhibition, % at 10 µM | hit rate 3.8% among 220,000;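 active = compounds that reduced the stress-induced luciferase reporter signal by more than about 70% of percent inhibition, limit read from the data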;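 note: 0% = tunicamycin plus vehicle and 100% = wells without tunicamycin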
bCat nuc transl: modulators of beta-catenin nuclear translocation; nuclear translocation activity, % at 5 µM; hit rate 0.3% among 190,000; HeLa beta-catenin nuclear translocation, immunofluorescence imaging;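 active = nuclear translocation activity above 50% at 5 µM, with a well cell count of 50 or more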;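 note: per-cell ratio of nuclear to cytoplasmic median beta-catenin stain intensity; plate controls were DMSO negative control for no effect and GSK-3 inhibitor IX positive control for full effect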
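test system = HeLa cells, endogenous beta-catenin | dosing = single 5 µM dose plus 0.02–20 µM confirmation series | times = compound treatment 24 h, 37°C, 5% CO2 | technique = beta-catenin immunofluorescence imaging with DAPI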
MT stabilize HCS: stabilizes microtubules in HeLa cells; HeLa tubulin immunostaining HCS, 24 h; share of cells brighter than vehicle mean+2SD; % tubulin-high responders, % at 10 µM; hit rate 0.83% among 200,000;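 active = plate Z-score above 3 for both tubulin-high and condensed-nucleus cell shares, with cell loss under 80%, at 10 µM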;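 note: anti alpha tubulin signal scored within the nucleus-defined area of each cell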
Dynein transport: blocks dynein driven cargo transport along microtubules; AID 1381; hit rate 0.47% among 220,000; z-score, hits read low; 3617.4 mouse cells, GR-EGFP nuclear translocation imaging; test concentration mostly 20 µM; stimulated with dexamethasone, 1 µM; stronger effect = lower value;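 active = plate z-score of nuclear minus cytoplasmic receptor signal below a set negative limit, without overly bright fluorescence or cell loss, cut at about -3.5 in these data, passing the limit was not always enough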;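 note: z-score of nuclear minus cytoplasmic ring GR-EGFP intensity difference per well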
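Buffer or medium: Induction medium lacking tetracycline, stripped serum | Also added: Dexamethasone agonist, 1.0 µM final, for 30 min | Timing: 48 h induction, 1 h compound, 30 min dex at 37 °C | Detection: Formaldehyde fixation, Hoechst nuclear stain, 10x automated fluorescence imaging | Measure: Nuclear versus cytoplasmic GR-EGFP signal, averaged per well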
Lmaj promast: reduces viability of Leishmania major promastigotes; hit rate 9% among 200,000; resazurin fluorescence viability; inhibition, % at 10 µM; in the data active = inhibition above about 50%;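 note: promastigotes grown with compound for 44 hours at 28 °C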
* = called active by the depositor. In the library only some 12% were active in any assay of this set; here they are far more common.

For COc1ccc(C(=O)N2CCN(c3ccccc3OC)CC2)cc1 the results were Autophagy mod inactive, CHOP inhibitor 1, bCat nuc transl 0, MT stabilize HCS 1, Dynein transport -0.49 and Lmaj promast -6.
For COc1cc(CNC2CCCC2)cc(Cl)c1OCc1ccccc1Cl the results were Autophagy mod inactive, CHOP inhibitor 74*, bCat nuc transl 12, MT stabilize HCS 4, Dynein transport 0.43 and Lmaj promast 100*.
For Cc1cc(C)n(-c2nc3ccccc3nc2N2CCC(C)CC2)n1 the results were Autophagy mod inactive, CHOP inhibitor 32, bCat nuc transl 3, MT stabilize HCS 3, Dynein transport -0.44 and Lmaj promast 4.
`CCc1nc(N2CCN(C(=O)c3ccccc3)CC2)c(C#N)c2c1COC(C)(C)C2` gave Autophagy mod inactive, bCat nuc transl 4, MT stabilize HCS 5, Dynein transport 0.8 and Lmaj promast 46.
For Cc1cc(C)n2nc(C(=O)Nc3ccc(S(=O)(=O)N(C)C)cc3)nc2n1 the results were CHOP inhibitor 11, bCat nuc transl 1 and Dynein transport -0.08.
For CN(c1ccc(OCc2nnc(-c3ccccc3)o2)cc1)S(=O)(=O)c1ccccc1 the results were Autophagy mod inactive, CHOP inhibitor 12, bCat nuc transl 4, MT stabilize HCS 3, Dynein transport 0.57 and Lmaj promast 54*.
For Cc1cccc(-n2cc(CN(C)Cc3nccn3C)c(-c3cccc(F)c3)n2)c1 the results were Autophagy mod inactive, CHOP inhibitor 35, bCat nuc transl 0, MT stabilize HCS 2, Dynein transport -0.78 and Lmaj promast 47.
Screening CC(C)Nc1nc(-c2ccccn2)nc(-c2ccccc2)c1C#N returned Autophagy mod inactive, CHOP inhibitor 41, bCat nuc transl -4, MT stabilize HCS 3, Dynein transport -1.1 and Lmaj promast 23.
For COc1cnc(-c2ccccn2)nc1Sc1ccc(Cl)cc1 the results were Autophagy mod inactive, CHOP inhibitor 30, bCat nuc transl 4, MT stabilize HCS 3, Dynein transport -0.18 and Lmaj promast 100*.
CC1=C(C(=O)OC2CCCCC2)C(c2cccs2)n2c(nc3ccccc32)N1 (stereo not given) was read as Autophagy mod inactive, CHOP inhibitor 84*, bCat nuc transl 1, MT stabilize HCS 2, Dynein transport -0.18 and Lmaj promast 24.
CCCNS(=O)(=O)c1ccc(Oc2ncc(C(F)(F)F)cc2Cl)cc1 was read as Autophagy mod inactive, CHOP inhibitor 74*, bCat nuc transl 1, MT stabilize HCS 1, Dynein transport -0.67 and Lmaj promast 7.
CCc1nc2ccccc2n1Cc1ccccc1F was read as Autophagy mod inactive, CHOP inhibitor 1, bCat nuc transl 0, MT stabilize HCS 4, Dynein transport -1.1 and Lmaj promast 13.
For Cc1cccc(OCC(=O)NC2CCCc3ccccc32)c1C (stereo not given) the results were Autophagy mod inactive, CHOP inhibitor 62, bCat nuc transl -4, MT stabilize HCS 1, Dynein transport -0.82 and Lmaj promast 61*.
CCCn1c(Sc2nc3c(c(=O)[nH]c(=O)n3C)n2CCC)nc2c1c(=O)[nH]c(=O)n2C was read as Autophagy mod inactive, CHOP inhibitor -3, bCat nuc transl 1, MT stabilize HCS 2, Dynein transport 3.6 and Lmaj promast -1.
`CC(C)Cn1c(=O)c(C(=O)Nc2ccccc2S(N)(=O)=O)c(O)c2ccccc21` gave Autophagy mod inactive, CHOP inhibitor 73*, bCat nuc transl 1, MT stabilize HCS 4, Dynein transport 0.36 and Lmaj promast -6.
COc1cc2ccccc2cc1-c1nnc(COc2ccccc2)o1 was read as Autophagy mod inactive, CHOP inhibitor 82*, MT stabilize HCS 2, Dynein transport -0.64 and Lmaj promast -5.
O=C(CC(C(=O)N1CCc2ccccc21)n1ccnc1)N1CCc2ccccc2C1 (stereo not given) was read as Autophagy mod inactive, CHOP inhibitor 29, bCat nuc transl 2, MT stabilize HCS 6, Dynein transport -0.87 and Lmaj promast 100*.
Screening Cc1oc(-c2cccs2)nc1CN1CCC(c2ccccc2)CC1 returned Autophagy mod inactive, CHOP inhibitor 12, bCat nuc transl -3, MT stabilize HCS 3, Dynein transport -0.91 and Lmaj promast 27.
`COc1ccc(CC(=O)NC2CCN(CC(=O)Nc3ccc4c(c3)OCCO4)CC2)cc1OC` gave Autophagy mod inactive, CHOP inhibitor -17, MT stabilize HCS 2, Dynein transport 0.85 and Lmaj promast -1.
Screening Cc1ccc(-n2cc(-c3ccccc3)c3c(N4CCOCC4)ncnc32)cc1 returned Autophagy mod active, CHOP inhibitor 69, bCat nuc transl 0, MT stabilize HCS 2, Dynein transport 0.43 and Lmaj promast 14.
`O=C(NC(=S)Nc1ccccc1N1CCCC1)c1ccc([N+](=O)[O-])cc1` gave Autophagy mod inactive, CHOP inhibitor -14, bCat nuc transl 6, MT stabilize HCS 3, Dynein transport -0.5 and Lmaj promast 16.
For COc1ccc(OC)c(NC(=S)N(CCc2c(C)[nH]c3ccc(C)cc23)Cc2cccs2)c1 the results were Autophagy mod inactive, CHOP inhibitor 5, bCat nuc transl 6, MT stabilize HCS 3, Dynein transport 0.21 and Lmaj promast 84*.
Screening CC(C)(C)C1CCC(C(=O)OCC(=O)N2CCN(C(=O)c3ccco3)CC2)CC1 (stereo not given) returned Autophagy mod inactive, CHOP inhibitor 6, bCat nuc transl -2, MT stabilize HCS 8, Dynein transport 0.044 and Lmaj promast 3.
`CC(=O)c1ccc(S(=O)c2ccccc2)cc1` (stereo not given) gave Autophagy mod inactive, CHOP inhibitor 49, bCat nuc transl 1, MT stabilize HCS 4, Dynein transport -0.25 and Lmaj promast -4.
Screening COc1ccccc1/C=C/C(=O)c1c2c(c(C)[nH]c1=O)CCCC2 returned Autophagy mod active, CHOP inhibitor -1, bCat nuc transl 2, MT stabilize HCS 12, Dynein transport -2.5 and Lmaj promast 77*.
`O=C(c1cnsn1)N1CCN(c2ccccn2)CC1` gave Autophagy mod inactive, CHOP inhibitor 5, bCat nuc transl 2, MT stabilize HCS 3, Dynein transport -0.13 and Lmaj promast -5.
Screening COc1ccc(NCc2nnc(SCC(=O)Nc3ccccc3)n2C)cc1 returned Autophagy mod inactive, CHOP inhibitor 14, bCat nuc transl 0, MT stabilize HCS 1, Dynein transport -1.1 and Lmaj promast -4.
Screening CC(C)=CCN1CCNC(=O)C1CC(=O)NCc1nc(C)c(C)s1 (stereo not given) returned Autophagy mod inactive, CHOP inhibitor 7, bCat nuc transl 0, MT stabilize HCS 4, Dynein transport 2.6 and Lmaj promast 4.
`O=C(CCSCc1cccc(Cl)c1)NCCc1ccc(Cl)cc1` gave Autophagy mod inactive, CHOP inhibitor 38, bCat nuc transl -3, MT stabilize HCS 6, Dynein transport -0.88 and Lmaj promast -3.

Compound activity from PubChem BioAssay.
